Measurements gathered from unrelated publications.
Organism: Severe acute respiratory syndrome coronavirus 2

SMILES	read-out	mode	cells	time	notes	IC50
CCCCCCCCC=CCCCCCCCC(=O)NCCO	viral replication	inhibitor	Huh-7	–	–	> 2 µM
NC(=O)c1nc(F)c[nH]c1=O	viral replication	inhibitor	Vero C1008	–	–	> 100 µM
CN(C)CCCN1c2ccccc2Sc2ccc(Cl)cc21	viral replication	inhibitor	A549-ACE2	–	–	2.24 µM
C[C@@H]1O[C@@H](O[C@H]2C[C@@H](O)[C@]3(CO)[C@H]4[C@H](O)C[C@]5(C)[C@@H](C6=CC(=O)OC6)CC[C@]5(O)[C@@H]4CC[C@]3(O)C2)[C@H](O)[C@H](O)[C@H]1O	viral replication	inhibitor	Vero C1008	–	–	0.03 µM
CC(C)c1nc(CN(C)C(=O)N[C@H](C(=O)N[C@@H](Cc2ccccc2)C[C@H](O)[C@H](Cc2ccccc2)NC(=O)OCc2cncs2)C(C)C)cs1	viral replication	inhibitor	Vero C1008	–	–	11.7 to 19.9 µM
CCN(CC)CCOc1ccc(C(O)(Cc2ccc(Cl)cc2)c2ccc(C)cc2)cc1 (stereo not drawn)	viral replication	inhibitor	Vero C1008	–	–	4.68 µM
C[C@@H](O)[C@H]1C(=O)N2C(C(=O)O)=C(S[C@@H]3CN[C@H](C(=O)N(C)C)C3)[C@H](C)[C@H]12	viral replication	inhibitor	Huh-7	–	–	> 2 µM
COC(=O)Nc1nc2ccc(C(=O)c3ccccc3)cc2[nH]1	viral replication	inhibitor	Vero C1008	–	–	0.25 to 1.2 µM
Clc1ccc(C(Cn2ccnc2)OCc2ccsc2Cl)c(Cl)c1 (stereo not drawn)	viral replication	inhibitor	Calu-3	40 h	–	2.43 µM
O=c1c(O[C@@H]2O[C@H](CO)[C@@H](O)[C@H](O)[C@H]2O)c(-c2ccc(O)c(O)c2)oc2cc(O)cc(O)c12	viral replication	inhibitor	Huh-7	–	–	> 2 µM
CCN(CC)CCCC(C)Nc1ccnc2cc(Cl)ccc12 (stereo not drawn)	viral replication	inhibitor	Vero C1008	–	–	42 µM
CNc1ccc2oc(C[C@H]3O[C@@]4(CC[C@H]3C)O[C@H]([C@H](C)C(=O)c3ccc[nH]3)[C@H](C)C[C@H]4C)nc2c1C(=O)O	viral replication	inhibitor	Calu-3	40 h	–	1.55 µM
COc1ccc(CN2CCN(Cc3ccccc3)CC2)cc1	viral replication	–	Vero C1008	–	–	1.58 µM
CCSc1ccc2c(c1)N(CCCN1CCN(C)CC1)c1ccccc1S2	viral replication	inhibitor	Vero C1008	–	–	7.09 µM
CN(C)CCC=C1c2ccccc2CCc2ccccc21	viral replication	inhibitor	A549-ACE2	–	–	0.871 µM
CC(C)(C)OC(=O)N[C@H]1CCCCC/C=C\[C@@H]2C[C@@]2(C(=O)NS(=O)(=O)C2CC2)NC(=O)[C@@H]2C[C@@H](OC(=O)N3Cc4cccc(F)c4C3)CN2C1=O	viral replication	–	HEK-293T	–	–	> 50 µM
CC(C)CCCCCCCCC[C@@H]1CC(=O)N[C@@H](CCC(=O)O)C(=O)N[C@@H](CC(C)C)C(=O)N[C@H](CC(C)C)C(=O)N[C@@H](C(C)C)C(=O)N[C@@H](CC(=O)O)C(=O)N[C@H](CC(C)C)C(=O)N[C@@H](CC(C)C)C(=O)O1	viral replication	inhibitor	Vero	24 h	–	> 0.4 µg/mL
CCN(C)C(=O)Oc1cccc([C@H](C)N(C)C)c1	viral replication	inhibitor	Huh-7	–	–	> 2 µM
Nc1nc(S)[nH]c(=S)c1C(=O)Nc1ccc(Cl)cc1	viral replication	–	Vero C1008	72 h	–	289 µM
O=C1CCC(N2C(=O)c3ccccc3C2=O)C(=O)N1 (stereo not drawn)	viral replication	inhibitor	Huh-7	–	–	> 2 µM
COc1cc2c(cc1OC)CN(CCc1ccc(NC(=O)c3cccc4c(=O)c5cccc(OC)c5[nH]c34)cc1)CC2	viral replication	inhibitor	A549-ACE2	–	–	3.89 µM
CCCCCCCCCCCCCCCC(=O)N[C@H]1C[C@@H](O)[C@@H](O)NC(=O)[C@@H]2[C@@H](O)[C@@H](C)CN2C(=O)[C@H]([C@@H](C)O)NC(=O)[C@H]([C@H](O)[C@@H](O)c2ccc(O)cc2)NC(=O)[C@@H]2C[C@@H](O)CN2C(=O)[C@H]([C@@H](C)O)NC1=O	viral replication	inhibitor	Vero	24 h	–	1.3 µg/mL
Nc1nc(S)[nH]c(=S)c1C(=O)Nc1ccccc1	viral replication	–	Vero C1008	72 h	–	341 µM
CCCCCCCCCC(=O)N[C@@H](Cc1c[nH]c2ccccc12)C(=O)N[C@H](CC(N)=O)C(=O)N[C@@H](CC(=O)O)C(=O)N[C@@H]1C(=O)NCC(=O)N[C@@H](CCCN)C(=O)N[C@@H](CC(=O)O)C(=O)N[C@H](C)C(=O)N[C@@H](CC(=O)O)C(=O)NCC(=O)N[C@H](CO)C(=O)N[C@@H]([C@H](C)CC(=O)O)C(=O)N[C@@H](CC(=O)c2ccccc2N)C(=O)O[C@@H]1C	viral replication	inhibitor	Vero	24 h	–	> 0.4 µg/mL

SMILES	read-out	mode	cells	time	notes	IC50
CCc1nc(C(N)=O)c(Nc2ccc(N3CCC(N4CCN(C)CC4)CC3)c(OC)c2)nc1NC1CCOCC1	viral replication	inhibitor	Huh-7	–	–	0.255 µM
CC(Nc1nc(N2CCNCC2)nc2ccccc12)c1ccccc1N (stereo not drawn)	viral entry	inhibitor	–	–	pseudovirus	35.5 µM
C[C@]12C=CC(=O)C=C1CC[C@@H]1[C@@H]2[C@@H](O)C[C@@]2(C)[C@H]1C[C@H]1O[C@@H](C3CCCCC3)O[C@]12C(=O)CO	viral replication	–	VeroE6/TMPRSS2	–	–	8.1 µM
C=C[C@@H]1C[C@]1(NC(=O)[C@@H]1C[C@@H](Oc2ncc(OC)c3ccc(Cl)cc23)CN1C(=O)[C@@H](NC(=O)OC(C)(C)C)C(C)(C)C)C(=O)NS(=O)(=O)C1CC1	viral replication	–	HEK-293T	–	–	48.4 µM
Nc1nc(S[C@@H]2O[C@H](CO)[C@@H](O)[C@H](O)[C@H]2O)[nH]c(=S)c1C(=O)Nc1ccccc1	viral replication	–	Vero C1008	72 h	–	47.8 µM
CCOP(=O)(OCC)N1C/C(=C\c2ccc(Br)cc2)C(=O)C2(C1)C(c1ccc(Br)cc1)CN(C)C21C(=O)Nc2ccccc21 (stereo not drawn)	viral replication	inhibitor	Vero C1008	72 h	–	8.88 µM
CN1[C@@H]2CC[C@H]1C[C@@H](OC(c1ccccc1)c1ccc(Cl)cc1)C2 (stereo partly drawn)	cytopathic effect	–	Vero C1008	72 h	–	8.9 µM
COc1cccc2c1C(=O)c1c(O)c3c(c(O)c1C2=O)C[C@@](O)(C(C)=O)C[C@@H]3O[C@H]1C[C@H](N)[C@H](O)[C@H](C)O1	viral replication	inhibitor	Calu-3	40 h	–	1.23 µM
CCN(CC)CCCC(C)Nc1c2ccc(Cl)cc2nc2ccc(OC)cc12 (stereo not drawn)	viral replication	–	Calu-3	–	–	> 50 µM
O=C1NCN(c2ccccc2)C12CCN(CCCC(c1ccc(F)cc1)c1ccc(F)cc1)CC2	viral replication	inhibitor	Vero C1008	–	–	3.16 µM
CCN(CC)CCS(=O)(=O)[C@@H]1CCN2C(=O)c3coc(n3)CC(=O)C[C@H](O)/C=C(C)/C=C/CNC(=O)/C=C/[C@@H](C)[C@@H](C(C)C)OC(=O)[C@@H]12	viral replication	inhibitor	Huh-7	–	–	> 2 µM
CCCCc1oc2ccc(NS(C)(=O)=O)cc2c1C(=O)c1ccc(OCCCN(CCCC)CCCC)cc1	viral replication	inhibitor	Calu-3	40 h	–	2.95 µM
Nc1nc(S[C@@H]2O[C@H](CO)[C@@H](O)[C@H](O)[C@H]2O)[nH]c(=S)c1C(=O)Nc1ccc(Cl)cc1	viral replication	–	Vero C1008	72 h	–	45.3 µM
COC(=O)c1ccc2c(c1)NC(=O)/C2=C(\Nc1ccc(N(C)C(=O)CN2CCN(C)CC2)cc1)c1ccccc1	viral replication	inhibitor	Huh-7	–	–	> 2 µM
CCOP(=O)(OCC)N1C/C(=C\c2ccc(F)cc2)C(=O)C2(C1)C(c1ccc(F)cc1)CN(C)C21C(=O)Nc2ccc(Cl)cc21 (stereo not drawn)	viral replication	inhibitor	Vero C1008	72 h	–	13.5 µM
CC(CN1c2ccccc2Sc2ccccc21)N(C)C (stereo not drawn)	viral replication	inhibitor	Vero C1008	–	–	9.21 µM
COc1cccc2c1CCCC2CCCN1CCN(C2CCCCC2)CC1 (stereo not drawn)	viral replication	inhibitor	A549-ACE2	–	–	0.407 µM
CC[C@@H](C)[C@@H]1NC(=O)[C@@H]2CCCN2C(=O)[C@H](Cc2ccccc2)N(C)C(=O)[C@H](Cc2ccccc2)NC(=O)[C@H](C(C)C)N(C)C(=O)[C@@H]([C@H](C)CC)OC(=O)[C@H](C(C)(C)O)N(C)C(=O)[C@H](CC(C)C)NC(=O)[C@H](C(C)C)N(C)C1=O	viral replication	inhibitor	Calu-3	40 h	–	4.53 µM
Fc1ccc(-n2cc(CCCCN3CCC4(CC3)OCc3ccccc34)c3ccccc32)cc1	viral replication	inhibitor	A549-ACE2	–	–	2.04 µM
CC(=O)OC[C@H]1O[C@@H](Sc2nc(N)c(C(=O)Nc3ccccc3)c(=S)[nH]2)[C@H](OC(C)=O)[C@@H](OC(C)=O)[C@@H]1OC(C)=O	viral replication	–	Vero C1008	72 h	–	126 µM
CCN(CC)CCOc1ccc(C(O)(Cc2ccc(Cl)cc2)c2ccc(C)cc2)cc1 (stereo not drawn)	viral replication	inhibitor	A549-ACE2	–	–	0.363 µM
Cc1ccc(NC(=O)c2c(N)nc(S[C@@H]3O[C@H](CO)[C@@H](O)[C@H](O)[C@H]3O)[nH]c2=S)cc1	viral replication	–	Vero C1008	72 h	–	73.7 µM
COCCCC/C(=N\OCCN)c1ccc(C(F)(F)F)cc1	viral replication	inhibitor	A549-ACE2	–	–	2.09 µM
NC(=O)c1ncn([C@@H]2O[C@H](CO)[C@@H](O)[C@H]2O)n1	viral replication	inhibitor	Vero C1008	–	–	> 10 µM
